Results: ChEMBL document CHEMBL2401663, “(Biphenyl-4-yl)methylammonium chlorides: potent anticonvulsants that modulate Na+ currents” (J Med Chem, 2013)

Experiments:
[1] = Toxicity in po dosed albino Sprague-Dawley rat assessed as behavioral toxicity after 0.25 to 4 hrs; format: organism-based; conditions: in vivo
In short: (§1)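 Male albino Sprague-Dawley rats dosed ip or orally, scored for behavioral toxicity (neurological impairment). TD50 is in mg/kg, taken at the time of peak effect.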

Rattus norvegicus [2] = test: Anticonvulsant activity against po dosed albino Sprague-Dawley rat after 0.25 to 4 hrs by maximal electroshock seizure test; format: functional
In short: (§2)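 Male albino Sprague-Dawley rats dosed ip or orally under the NIH Anticonvulsant Screening Program, tested by maximal electroshock seizure.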

[3] = Toxicity in ip dosed albino Sprague-Dawley rat assessed as behavioral toxicity after 0.25 to 4 hrs; format: organism-based; conditions: in vivo; in short: as §1
Rattus norvegicus [4] = test: Anticonvulsant activity against ip dosed albino Sprague-Dawley rat after […] by maximal electroshock seizure test; format: functional
[5] = Toxicity in ip dosed albino CF1 mouse after 0.25 to 4 hrs by rotorod test; format: organism-based; conditions: in vivo
Mus musculus [6] = test: Anticonvulsant activity against ip dosed albino CF1 mouse after 2 hrs by subcutaneous pentylenetetrazol test; format: functional; conditions: albino CF1, 2 h
Mus musculus [7] = test: Anticonvulsant activity against ip dosed albino CF1 mouse after 1 hr by 6 Hz psychomotor seizure test; format: functional
Mus musculus [8] = test: Anticonvulsant activity against ip dosed albino CF1 mouse after 0.25 to 4 hrs by maximal electroshock seizure test; format: functional
[9] = Inhibition of Na+ channel in mouse CAD cells assessed as slow inactivation by whole cell voltage clamp technique; format: cell-based
In short: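 CAD cells (Ham's F12/EMEM, 8% FBS, 37 °C, 5% CO2) by whole-cell voltage clamp at room temperature. Na+ channel slow inactivation measured at −50 mV; IC50 is the concentration at which half of the channels reach a slow-inactivated state.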

[10] = Toxicity in po dosed albino Sprague-Dawley rat assessed as behavioral toxicity; format: organism-based; conditions: in vivo
In short: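 Neurological impairment was scored as behavioral toxicity in male albino Sprague-Dawley rats dosed orally, NIH Anticonvulsant Screening Program. The median impairing dose (TD50, mg/kg) was taken at the time of peak effect.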

Rattus norvegicus [11] = test: Anticonvulsant activity against ip dosed albino Sprague-Dawley rat after 0.25 to 4 hrs by maximal electroshock seizure test; format: functional; in short: as §2
Mus musculus [12] = test: Anticonvulsant activity against ip dosed albino CF1 mouse after 0.25 to 4 hrs by subcutaneous pentylenetetrazol test; format: functional
Mus musculus [13] = test: Anticonvulsant activity against ip dosed albino CF1 mouse after 1 to 4 hrs by 6 Hz psychomotor seizure test; format: functional
Mus musculus [14] = test: Anticonvulsant activity against ip dosed albino CF1 mouse after 4 hrs by maximal electroshock seizure test; format: functional
Rattus norvegicus [15] = test: Anticonvulsant activity against ip dosed albino Sprague-Dawley rat after 0.25 to 2 hrs by maximal electroshock seizure test; format: functional; in short: as §2
Mus musculus [16] = test: Toxicity in ip dosed albino CF1 mouse after […] by rotorod test; format: organism-based; conditions: in vivo
Mus musculus [17] = test: Anticonvulsant activity against ip dosed albino CF1 mouse after […] by subcutaneous pentylenetetrazol test; format: functional
Mus musculus [18] = test: Anticonvulsant activity against ip dosed albino CF1 mouse after 0.25 to 1 hr by 6 Hz psychomotor seizure test; format: functional
Mus musculus [19] = test: Anticonvulsant activity against ip dosed albino CF1 mouse after […] by maximal electroshock seizure test; format: functional
Mus musculus [20] = test: Anticonvulsant activity against ip dosed albino CF1 mouse after 0.5 to 4 hrs by subcutaneous pentylenetetrazol test; format: functional
Mus musculus [21] = test: Anticonvulsant activity against ip dosed albino CF1 mouse after 0.5 to 1 hr by 6 Hz psychomotor seizure test; format: functional
Mus musculus [22] = test: Anticonvulsant activity against ip dosed albino CF1 mouse after 0.25 to 0.5 hrs by maximal electroshock seizure test; format: functional
[23] = Toxicity in ip dosed albino Sprague-Dawley rat assessed as behavioral toxicity after 0.25 to 0.5 hrs; format: organism-based; conditions: in vivo; in short: as §1
Rattus norvegicus [24] = test: Anticonvulsant activity against ip dosed albino Sprague-Dawley rat after 0.25 to 0.5 hrs by maximal electroshock seizure test; format: functional; in short: as §2
Mus musculus [25] = test: Anticonvulsant activity against ip dosed albino CF1 mouse after 0.25 to 2 hrs by subcutaneous pentylenetetrazol test; format: functional
Mus musculus [26] = test: Anticonvulsant activity against ip dosed albino CF1 mouse after 0.5 to 4 hrs by 6 Hz psychomotor seizure test; format: functional
Mus musculus [27] = test: Anticonvulsant activity against ip dosed albino CF1 mouse after 0.25 to 1 hr by maximal electroshock seizure test; format: functional
Mus musculus [28] = test: Anticonvulsant activity against ip dosed albino CF1 mouse after 2 hrs by 6 Hz psychomotor seizure test; format: functional
Mus musculus [29] = test: Anticonvulsant activity against ip dosed albino CF1 mouse after 0.5 to 2 hrs by maximal electroshock seizure test; format: functional

Question: For `Cl.NCc1ccc(-c2cccc(F)c2)cc1`, which TD50 [1] is on record?
Answer: Its TD50 is > 30 mg/kg.

Question: And the ED50 (Rattus norvegicus [2])?
Answer: Its ED50 is > 30 mg/kg.

Question: And the TD50 [3]?
Answer: The TD50 was > 65 mg/kg.

Question: And the ED50 (Rattus norvegicus [4])?
Answer: Its ED50 is 65 mg/kg.

Question: What about the TD50 [5] of the same molecule?
Answer: The TD50 was > 100 mg/kg.

Question: What about the ED50 (Mus musculus [6]) of the same molecule?
Answer: The ED50 was 50 mg/kg.

Question: And the ED50 (Mus musculus [7])?
Answer: The ED50 was 50 mg/kg.

Question: What about the ED50 (Mus musculus [8]) of the same molecule?
Answer: The ED50 was > 50 mg/kg.

Question: Which IC50 [9] does the source give for `COC[C@@H](NC(C)=O)C(=O)NCc1ccccc1` [LACOSAMIDE] here?
Answer: Its IC50 is 85 µM.

Question: What about the TD50 [10] of the same molecule?
Answer: The TD50 was > 500 mg/kg.

Question: Which TD50 [1] does the source give for `Cl.NCc1ccc(-c2ccc(F)cc2)cc1` here?
Answer: The TD50 was > 30 mg/kg.

Question: And the ED50 (Rattus norvegicus [2])?
Answer: The ED50 was > 30 mg/kg.

Question: What about the TD50 [3] of the same molecule?
Answer: Its TD50 is > 30 mg/kg.

Question: And the ED50 (Rattus norvegicus [11])?
Answer: Its ED50 is > 30 mg/kg.

Question: And the TD50 [5]?
Answer: Its TD50 is > 50 mg/kg.

Question: And the ED50 (Mus musculus [12])?
Answer: Its ED50 is > 50 mg/kg.

Question: What about the ED50 (Mus musculus [13]) of the same molecule?
Answer: The ED50 was < 100 mg/kg.

Question: And the ED50 (Mus musculus [14])?
Answer: Its ED50 is 50 mg/kg.

Question: With `Cl.NCc1ccc(-c2ccccc2OC(F)(F)F)cc1` as the molecule, how does the TD50 [1] read?
Answer: The TD50 was > 30 mg/kg.

Question: What about the ED50 (Rattus norvegicus [2]) of the same molecule?
Answer: Its ED50 is > 30 mg/kg.

Question: What about the TD50 [3] of the same molecule?
Answer: The TD50 was > 30 mg/kg.

Question: And the ED50 (Rattus norvegicus [15])?
Answer: The ED50 was < 30 mg/kg.

Question: And the TD50 (Mus musculus [16])?
Answer: Its TD50 is 72 mg/kg.

Question: And the ED50 (Mus musculus [17])?
Answer: Its ED50 is > 120 mg/kg.

Question: And the ED50 (Mus musculus [18])?
Answer: Its ED50 is < 50 mg/kg.

Question: And the ED50 (Mus musculus [19])?
Answer: Its ED50 is 40 mg/kg.

Question: For `Cl.NCc1ccc(-c2ccccc2)cc1`, which TD50 [1] is on record?
Answer: The TD50 was > 30 mg/kg.

Question: And the ED50 (Rattus norvegicus [2])?
Answer: The ED50 was > 30 mg/kg.

Question: What about the TD50 [3] of the same molecule?
Answer: The TD50 was > 30 mg/kg.

Question: And the ED50 (Rattus norvegicus [11])?
Answer: Its ED50 is > 30 mg/kg.

Question: And the TD50 [5]?
Answer: Its TD50 is > 100 mg/kg.

Question: What about the ED50 (Mus musculus [20]) of the same molecule?
Answer: Its ED50 is > 300 mg/kg.

Question: And the ED50 (Mus musculus [21])?
Answer: Its ED50 is 100 mg/kg.

Question: What about the ED50 (Mus musculus [22]) of the same molecule?
Answer: Its ED50 is 30 mg/kg.

Question: Which results are given for `Cl.NCc1ccc(-c2cccc(Cl)c2)cc1`?
Answer: TD50 [1]: > 30 mg/kg; ED50 (Rattus norvegicus [2]): > 30 mg/kg; TD50 [23]: 65 mg/kg; ED50 (Rattus norvegicus [24]): 65 mg/kg; TD50 [5]: > 100 mg/kg; ED50 (Mus musculus [25]): < 100 mg/kg; ED50 (Mus musculus [26]): < 100 mg/kg; ED50 (Mus musculus [27]): < 100 mg/kg

Question: Which TD50 [1] does the source give for `Cl.NCc1ccc(-c2ccc(OC(F)(F)F)cc2)cc1` here?
Answer: Its TD50 is > 30 mg/kg.

Question: And the ED50 (Rattus norvegicus [2])?
Answer: The ED50 was > 30 mg/kg.

Question: What about the TD50 [3] of the same molecule?
Answer: The TD50 was > 30 mg/kg.

Question: And the ED50 (Rattus norvegicus [11])?
Answer: The ED50 was > 30 mg/kg.

Question: And the TD50 [5]?
Answer: Its TD50 is > 50 mg/kg.

Question: What about the ED50 (Mus musculus [12]) of the same molecule?
Answer: Its ED50 is > 50 mg/kg.

Question: And the ED50 (Mus musculus [28])?
Answer: Its ED50 is < 100 mg/kg.

Question: And the ED50 (Mus musculus [29])?
Answer: The ED50 was 50 mg/kg.
